NF-kB neuron act: NF-kB expression increase, human neuronal cells. NF-kB reporter expression; hits give high values. fold change at 12.5 µM. actives 1.6% (n = 190,000). AID 1239; in the data active = fold change above about 3.3
STAT1 blocker: STAT1 signaling inhibition | NIH 3T3 STAT1-luciferase reporter, IFN-gamma, luminescence | inhibition, % at 5.5 µM | actives 0.35% (n = 200,000);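 active = inhibition above a set limit, the mean inhibition across all tested compounds plus 3 SD, cut at about 34% in these data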;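 note: 0% = IFN-gamma with DMSO and 100% = IFN-gamma with 300 µM nifuroxazide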
STAT3 act: increases IL-6 driven STAT3 reporter signal. U3A cells, IL-6 STAT3-luciferase reporter, luminescence; 100% = signal with IL-6 EC80 alone. activation (% of control), % at 5.6 µM. actives 0.91% (n = 190,000). AID 871;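 active = activation above the screen-wide mean of compound activation plus 3 SD, cut at about 130% in these data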;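 note: 0% = background luminescence of wells with medium and substrate only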
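Detection: reporter luminescence signal / Assay system: STAT1-lacking human U3A cells, STAT3 luciferase reporter / Incubation: compound pre-incubation 1 h before IL-6, then 6 h stimulation at 37 °C / Control set: IL-6-only high control / Read-out: % activation relative to IL-6 control / Probe or stimulus: Interleukin-6, 33 ng/mL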
STAT1 activator: activators of IFN-gamma induced STAT1 signaling. AID 932. NIH 3T3 STAT1-luciferase reporter, luminescence; 100% = IFN-gamma alone, no compound. activation (% of control), % at 5.5 µM. actives 2.6% (n = 200,000);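 active = activation above the screen-wide mean activation plus 3 SD, cut at about 130% in these data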;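 note: raw ratio to IFN-gamma control signal so 100% means no change and 0% no light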
STAT3 blocker: reduces IL-6 driven STAT3 reporter signal | inhibition, % at 5.5 µM | U3A cells, IL-6 STAT3-luciferase reporter, luminescence; host cell line lacks STAT1 | actives 0.89% (n = 190,000);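 active = inhibition above the mean inhibition across all screened compounds plus 3 SD, cut at about 44% in these data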;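 note: 0% = DMSO only wells and 100% = 100 µM nifuroxazide control wells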
APP 5'UTR act: activates APP 5'UTR luciferase reporter | SH-SY5Y APP 5'UTR luciferase reporter, luminescence; zero percent = DMSO vehicle wells | activation, % at 2 µM | actives 1% (n = 190,000);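 active = activation above a set limit, based on mean plus 3 SD of controls, cut at about 140% in these data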
* hit, by the source's call. Hits are enriched below; roughly 4.9% of the tested compounds scored in any of these assays.

For O=c1c([N+](=O)[O-])c(N2CCCC2)c2ccccc2n1-c1ccccc1 the results were NF-kB neuron act 1.4, STAT1 blocker 4, STAT3 act 95, STAT1 activator 95, STAT3 blocker 8 and APP 5'UTR act 12.
`c1cc2c(cc1C1=NNC(=NC3CC3)SC1)OCCO2` gave NF-kB neuron act 0.26, STAT1 blocker 94*, STAT3 act 10, STAT1 activator 12, STAT3 blocker 108* and APP 5'UTR act -51.
`Cc1cc(C)c(C#N)c(SCc2nc3ccccc3c(=O)[nH]2)n1` gave NF-kB neuron act 2.5, STAT1 blocker -14, STAT3 act 82, STAT1 activator 113, STAT3 blocker 26 and APP 5'UTR act 153*.
O=C(Nc1ccc2c(c1)CCC2)C1CCCN(c2ncccn2)C1 (configuration not stated) was read as NF-kB neuron act 2.6, STAT1 blocker -47, STAT3 act 106, STAT1 activator 144*, STAT3 blocker -2 and APP 5'UTR act 59.
Screening Cc1cccnc1NC(=S)Nc1ccc(F)cc1F returned NF-kB neuron act 1.7, STAT1 blocker -29, STAT3 act 85, STAT1 activator 124, STAT3 blocker 22 and APP 5'UTR act 1.
Screening O=C1NC(=O)/C(=C\c2ccc(O)cc2O)S1 returned NF-kB neuron act 1.2, STAT1 blocker -14, STAT3 act 128, STAT1 activator 112, STAT3 blocker -34 and APP 5'UTR act 7.
CCOc1ccc2nc(NC(=O)CN3CCN(C)CC3)sc2c1 was read as NF-kB neuron act 1.5, STAT1 blocker -14, STAT3 act 111, STAT1 activator 113, STAT3 blocker -9 and APP 5'UTR act 12.
Cc1ccc(-n2ncc3c(=O)n(-c4ccc(C)c(C)c4)c(C)nc32)cc1 was read as NF-kB neuron act 1.1, STAT1 blocker -4, STAT3 act 92, STAT1 activator 105, STAT3 blocker 16 and APP 5'UTR act -7.
For Cc1ccc(CN2CCN(Cc3cn[nH]c3-c3cccc(F)c3)CC2CCO)o1 (configuration not stated) the results were NF-kB neuron act 1, STAT1 blocker -9, STAT3 act 111, STAT1 activator 106, STAT3 blocker -8 and APP 5'UTR act -9.
`O=S(=O)(Nc1ccc(-c2cn3ccsc3n2)cc1)c1ccc2c(c1)OCCO2` gave NF-kB neuron act 1.8, STAT1 blocker -1, STAT3 act 95, STAT1 activator 101, STAT3 blocker 14 and APP 5'UTR act 14.
Screening CCC(=C(c1ccc(OC)cc1)c1ccc(OC)cc1)c1cn(CC(O)CN2CCN(C)CC2)c2ccccc12 (configuration not stated) returned NF-kB neuron act 0.61, STAT1 blocker 9, STAT3 act 101, STAT1 activator 91, STAT3 blocker 4 and APP 5'UTR act 19.
C/C(=N\NC(=O)c1ccccc1)c1ccc(NC(=O)c2cccs2)cc1 was read as NF-kB neuron act 1.3, STAT1 blocker -39, STAT3 act 91, STAT1 activator 136*, STAT3 blocker 7 and APP 5'UTR act 79.
`CCCN(CCC)CCCNC(=S)Nc1ccc2nc3n(c(=O)c2c1)CCCCC3` gave NF-kB neuron act 1.1, STAT1 blocker 7, STAT3 act 106, STAT1 activator 93, STAT3 blocker -7 and APP 5'UTR act -8.
For O=c1[nH]c(CSc2ccccn2)nc2c1cnn2-c1ccccc1 the results were NF-kB neuron act 1.4, STAT1 blocker -13, STAT3 act 102, STAT1 activator 111, STAT3 blocker 0 and APP 5'UTR act 22.
Screening O=S(=O)(c1ccccc1Br)N1CCC(O)(c2cccnc2)CC1 returned NF-kB neuron act 1, STAT1 blocker 8, STAT3 act 86, STAT1 activator 91, STAT3 blocker 21 and APP 5'UTR act -3.
Screening Cc1ccc2c(c1)Cc1nc3ccccc3nc1-2 returned NF-kB neuron act 2.8, STAT1 blocker 61*, STAT3 act 41, STAT1 activator 44, STAT3 blocker 72* and APP 5'UTR act 116.
CCc1cc(C(=O)Nc2ccccc2)cs1 was read as NF-kB neuron act 3.7*, STAT1 blocker -37, STAT3 act 97, STAT1 activator 135*, STAT3 blocker 10 and APP 5'UTR act 97.
For CCCc1nn(C)c(C(=O)Nc2ccc(C)c(C)c2)c1Cl the results were NF-kB neuron act 1.3, STAT1 blocker -33, STAT3 act 102, STAT1 activator 130*, STAT3 blocker 0 and APP 5'UTR act 38.
`Cc1c(C(=O)Nc2nc3ccccc3[nH]2)oc2ccccc12` gave NF-kB neuron act 8.1*, STAT1 blocker -66, STAT3 act 145*, STAT1 activator 162*, STAT3 blocker -58 and APP 5'UTR act 182*.
Screening O=C(Nc1ccn(Cc2ccccc2)n1)c1ccc(F)cc1 returned NF-kB neuron act 1.1, STAT1 blocker -45, STAT3 act 99, STAT1 activator 138*, STAT3 blocker 3 and APP 5'UTR act 68.
`O=C(CCCOc1ccccc1)NC1CCCc2ccccc21` (configuration not stated) gave NF-kB neuron act 0.9, STAT1 blocker 1, STAT3 act 103, STAT1 activator 99, STAT3 blocker 1 and APP 5'UTR act -10.
Screening CC(Nc1ccccc1N1CCCCC1)C(=O)N1CCc2ccccc21 (configuration not stated) returned NF-kB neuron act 0.72, STAT1 blocker -8, STAT3 act 110, STAT1 activator 105, STAT3 blocker -2 and APP 5'UTR act 3.
O=C(N/N=C/c1ccccc1)c1[nH]ncc1Br was read as NF-kB neuron act 2.5, STAT1 blocker -32, STAT3 act 94, STAT1 activator 130*, STAT3 blocker 8 and APP 5'UTR act 19.
Screening O=C(CSc1ncn(-c2ccccc2)n1)c1cccs1 returned NF-kB neuron act 3.5*, STAT1 blocker -32, STAT3 act 89, STAT1 activator 129*, STAT3 blocker 15 and APP 5'UTR act 102.
For CC1(C)Cc2c(sc3nc(-c4cccs4)n(N)c(=O)c23)CO1 the results were NF-kB neuron act 1.2, STAT1 blocker -39, STAT3 act 96, STAT1 activator 138*, STAT3 blocker 11 and APP 5'UTR act 52.
O=C(NC(=S)Nc1ccc2c(c1)C(=O)c1ccccc1C2=O)c1ccc(F)cc1 was read as NF-kB neuron act 3.3*, STAT1 blocker -19, STAT3 act 82, STAT1 activator 116, STAT3 blocker 24 and APP 5'UTR act 89.
For COc1ccc(-c2[nH]ncc2C=O)cc1OC the results were NF-kB neuron act 1, STAT1 blocker -1, STAT3 act 103, STAT1 activator 98, STAT3 blocker 2 and APP 5'UTR act 9.

High-throughput results: PubChem, several laboratories
